Reference: ChEMBL document CHEMBL1687827, “Profiling the Aspergillus fumigatus proteome in response to caspofungin” (2011)
Calls of active or inactive are those of the source. No cut-off for these calls is given here.

Assays:
Aspergillus fumigatus [1] = test: Induction of change in 14-alpha sterol demethylase Cyp51A protein level in iTRAQ-118 labelled cell wall fraction of drug-resistant Aspergillus fumigatus EMFR-S678P at 0.12 ug/ml after 24 hrs in YPD medium by MS (MS/MS) analysis relative to control; type: functional, organism-based
Method in brief: (§1)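 Conidia at 1 × 10⁵/ml were grown at 37°C, shaking at 225 rpm, in YPD with or without 0.12 μg/ml caspofungin for 24 or 48 h. The culture filtrate was kept as the secreted fraction. Mycelia were lysed by French press in HEPES/glycerol/EDTA/PMSF/DTT buffer, and the 5,000 × g pellet was washed to give CW/PM. Proteins were reduced, alkylated and trypsin-digested at 37°C overnight, then iTRAQ-labelled and run by 2D LC-MS/MS. Ratios are the median of unique-peptide ratios, median-normalized, versus the no-drug control.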

Aspergillus fumigatus [2] = test: Induction of change in hypothetical gene locus AFUA_6G02310 expression in drug-susceptible Aspergillus fumigatus KU80 delta-akuB at 0.12 ug/ml after 24 hrs in YPD medium by microarray analysis relative to control; type: functional
Method in brief: (§2)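 Mycelia grown in YPD ± 0.12 μg/ml caspofungin (1 × 10⁵ conidia/ml, 37°C, shaking) and harvested at 24 or 48 h. Total RNA extracted, DNase-treated and quality-checked; 2 μg labelled per TIGR SOP M007 and hybridized to whole-genome arrays. Three independent experiments with dye flip (6 replicates); drug vs untreated fold change.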

Aspergillus fumigatus [3] = test: Induction of change in ribosomal protein L27a gene expression in drug-susceptible Aspergillus fumigatus KU80 delta-akuB at 0.12 ug/ml after 24 hrs in YPD medium by microarray analysis relative to control; type: functional
Method in brief: (§3)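 Mycelia grown from 1 × 10⁵ conidia/ml in YPD at 37°C, 225 rpm, with or without 0.12 μg/ml caspofungin. Total RNA extracted, DNase-treated; 2 μg labelled per TIGR SOP M007 for whole-genome array hybridization. Three independent experiments with dye flip (6 replicates); >2-fold change deemed significant.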

Aspergillus fumigatus [4] = test: Induction of change in SUN domain protein (Uth1), putative protein level in iTRAQ-118 labelled cell wall fraction of drug-resistant Aspergillus fumigatus EMFR-S678P at 0.12 ug/ml after 24 hrs in YPD medium by MS (MS/MS) analysis relative to control; type: functional; method in brief: as §1
Aspergillus fumigatus [5] = test: Induction of change in molecular chaperone and allergen Mod-E/Hsp90/Hsp1 protein level in iTRAQ-116 labelled secreted fraction of drug-resistant Aspergillus fumigatus EMFR-S678P at 0.12 ug/ml after 48 hrs in YPD medium by MS (MS/MS) analysis relative to control; type: functional; method in brief: as §1
Aspergillus fumigatus [6] = test: Induction of change in transcriptional repressor TupA/RocA, putative protein level in iTRAQ-118 labelled cell wall fraction of drug-susceptible Aspergillus fumigatus KU80 delta-akuB at 0.12 ug/ml after 24 hrs in YPD medium by MS (MS/MS) analysis relative to control; type: functional
Method in brief: (§4)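 Conidia (1 × 10⁵/ml) grown in YPD, 37°C, 225 rpm, ± 0.12 μg/ml caspofungin; filtrate taken as secreted fraction, French-press lysate 5,000 × g pellet as cell wall/plasma membrane. Trypsin digests 8-plex iTRAQ-labelled (drug-free channels as references), pooled, 2D-chromatography, MS/MS. Median-normalized; protein ratio = median of unique-peptide ratios, log2 normalized.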

Aspergillus fumigatus [7] = test: Induction of change in thioredoxin TrxA protein level in iTRAQ-118 labelled cell wall fraction of drug-susceptible Aspergillus fumigatus KU80 delta-akuB at 0.12 ug/ml after 24 hrs in YPD medium by MS (MS/MS) analysis relative to control; type: functional; method in brief: as §4
Aspergillus fumigatus [8] = test: Induction of change in 60S acidic ribosomal protein P2 gene expression in drug-susceptible Aspergillus fumigatus KU80 delta-akuB at 0.12 ug/ml after 24 hrs in YPD medium by microarray analysis relative to control; type: functional; method in brief: as §2
Aspergillus fumigatus [9] = test: Induction of change in outer mitochondrial membrane protein porin protein level in iTRAQ-116 labelled secreted fraction of drug-susceptible Aspergillus fumigatus KU80 delta-akuB at 0.12 ug/ml after 48 hrs in YPD medium by MS (MS/MS) analysis relative to control; type: functional; method in brief: as §4
Aspergillus fumigatus [10] = test: Induction of change in BYS1 domain protein, putative protein level in iTRAQ-118 labelled cell wall fraction of drug-susceptible Aspergillus fumigatus KU80 delta-akuB at 0.12 ug/ml after 24 hrs in YPD medium by MS (MS/MS) analysis relative to control; type: functional
Method in brief: (§5)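 Conidia at 1 × 10⁵/ml grown shaking at 37°C in YPD with or without 0.12 μg/ml caspofungin; mycelia filtered at 24 or 48 h. Secreted fraction taken from the filtrate; cell wall/plasma membrane pellet recovered after French-press lysis and a 5,000 × g spin. Proteins trypsin-digested and iTRAQ-labelled, drug vs no-drug channels at each time, then 2D LC-MS/MS. Protein ratio is the median of ratios from uniquely assigned peptides after median normalization.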

Aspergillus fumigatus [11] = test: Induction of change in conserved hypothetical gene expression in drug-susceptible Aspergillus fumigatus KU80 delta-akuB at 0.12 ug/ml after 24 hrs in YPD medium by microarray analysis relative to control; type: functional; method in brief: as §2
Aspergillus fumigatus [12] = test: Induction of change in BYS1 domain protein, putative protein level in iTRAQ-118 labelled cell wall fraction of drug-resistant Aspergillus fumigatus EMFR-S678P at 0.12 ug/ml after 24 hrs in YPD medium by MS (MS/MS) analysis relative to control; type: functional, organism-based; method in brief: as §1
Aspergillus fumigatus [13] = test: Induction of change in sur7 protein, putative gene expression in drug-susceptible Aspergillus fumigatus KU80 delta-akuB at 0.12 ug/ml after 24 hrs in YPD medium by microarray analysis relative to control; type: functional; method in brief: as §3
Aspergillus fumigatus [14] = test: Induction of change in 60S ribosomal protein L10 protein level in iTRAQ-118 labelled cell wall fraction of drug-susceptible Aspergillus fumigatus KU80 delta-akuB at 0.12 ug/ml after 24 hrs in YPD medium by MS (MS/MS) analysis relative to control; type: functional; method in brief: as §5
Aspergillus fumigatus [15] = test: Induction of change in plasma membrane H -ATPase protein level in iTRAQ-116 labelled secreted fraction of drug-susceptible Aspergillus fumigatus KU80 delta-akuB at 0.12 ug/ml after 48 hrs in YPD medium by MS (MS/MS) analysis relative to control; type: functional; method in brief: as §4
Aspergillus fumigatus [16] = test: Induction of change in phosphoglycerate kinase PgkA, putative protein level in iTRAQ-118 labelled cell wall fraction of drug-resistant Aspergillus fumigatus EMFR-S678P at 0.12 ug/ml after 24 hrs in YPD medium by MS (MS/MS) analysis relative to control; type: functional; method in brief: as §1
Aspergillus fumigatus [17] = test: Induction of change in allergen Asp F4 protein level in iTRAQ-116 labelled secreted fraction of drug-susceptible Aspergillus fumigatus KU80 delta-akuB at 0.12 ug/ml after 48 hrs in YPD medium by MS (MS/MS) analysis relative to control; type: functional; method in brief: as §5
Aspergillus fumigatus [18] = test: Induction of change in ATP citrate lyase, subunit 1, putative protein level in iTRAQ114 labelled secreted fraction of drug-resistant Aspergillus fumigatus EMFR-S678P at 0.12 ug/ml after 24 hrs in YPD medium by MS (MS/MS) analysis relative to control; type: functional; method in brief: as §1

CC[C@H](C)C[C@H](C)CCCCCCCCC(=O)N[C@H]1C[C@@H](O)[C@@H](NCCN)NC(=O)[C@@H]2[C@@H](O)CCN2C(=O)[C@H]([C@H](O)CCN)NC(=O)[C@H]([C@H](O)[C@@H](O)c2ccc(O)cc2)NC(=O)[C@@H]2C[C@@H](O)CN2C(=O)[C@H]([C@@H](C)O)NC1=O [CASPOFUNGIN]
Activity (Aspergillus fumigatus [1]): inactive
fold change (FC) (Aspergillus fumigatus [2]): 3.8
fold change (FC) (Aspergillus fumigatus [3]): 3.6
fold change (FC) (Aspergillus fumigatus [4]): 1.07
fold change (FC) (Aspergillus fumigatus [5]): -1.07
fold change (FC) (Aspergillus fumigatus [6]): -2.1
fold change (FC) (Aspergillus fumigatus [7]): -3.2
fold change (FC) (Aspergillus fumigatus [8]): 4.3
fold change (FC) (Aspergillus fumigatus [9]): -1.2
fold change (FC) (Aspergillus fumigatus [10]): -2.3
fold change (FC) (Aspergillus fumigatus [11]): 15.2
Activity (Aspergillus fumigatus [12]): inactive
fold change (FC) (Aspergillus fumigatus [13]): -5.2
fold change (FC) (Aspergillus fumigatus [14]): 2.3
fold change (FC) (Aspergillus fumigatus [15]): -1.7
fold change (FC) (Aspergillus fumigatus [16]): -1.15
fold change (FC) (Aspergillus fumigatus [17]): -7
fold change (FC) (Aspergillus fumigatus [18]): -1.07
